Where “and” joins values, the source holds several entries; their conditions need not be identical. Identical values can stand only once. Like-named read-outs stand apart in the source and are kept apart here.
What was measured:
[1] = data from the centers; cited from earlier work
[2] = Minimal equilibrium rivaroxaban concentration in blood plasma by HPLC-MS; format: in vivo, patients
Method in brief: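 Plasma thawed at room temperature, protein-precipitated with methanol plus 0.1% hydrogen chloride 9:1, vortexed, left 10 min, spun 9000 RCF 10 min. C18 column at 40°C, isocratic ammonium acetate/formic acid, water:acetonitrile 70:30. Validated 5–1000 ng/mL. Genotypes by real-time PCR on EDTA blood.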

[3] = AF patients, p = 0.02, cited from earlier work
[4] = system: platelets (ADP-activated, P2Y12 Reactivity Units)
[5] = carriership of low function allelic variants, patients on clopidogrel; cited from earlier work

O=C(NC[C@H]1CN(c2ccc(N3CCOCC3=O)cc2)C(=O)O1)c1ccc(Cl)s1 [Rivaroxaban]
average level of plasma concentration of rivaroxaban [1]: 40 ng/mL
patients beyond the therapeutic range [1]: ~40%
variation of plasma concentration of rivaroxaban [1]: 15 fold
Rivaroxaban concentration, M ([2]; ABCB1 3435 C>T CT+TT, N=73): 80.6
Rivaroxaban concentration, M ([2]; ABCB1 rs4148738 CC, N=19): 78.8
Rivaroxaban concentration, M ([2]; ABCB1 rs4148738 CT+TT, N=84): 78.9
Rivaroxaban concentration, M ([2]; CYP2C19*2 GA+AA, N=31): 86.2
Rivaroxaban concentration, M ([2]; CYP2C19*2 GG, N=72): 75.7
Rivaroxaban concentration, M ([2]; CYP3A5*3 AG+AA, N=19): 69.7
Rivaroxaban concentration, M ([2]; CYP3A5*3 GG, N=84): 81.6
rivaroxaban concentration ([2]; patients with HAS-BLED 3–9): 92.3 ± 64.9
rivaroxaban concentration ([2]; patients with HAS-BLED <3): 67.2 ± 47.4
equilibrium rivaroxaban concentration ([3]; first value of bleeding comparison): 48±30
equilibrium rivaroxaban concentration ([3]; second value of bleeding comparison): 34 ± 26

COC(=O)[C@H](c1ccccc1Cl)N1CCc2sccc2C1 [clopidogrel]
Platelet reactivity units (PRU), M ([4]; ABCB1 3435 C>T CC, N=30): 136.8 PRU
Platelet inhibition rate (%), M ([4]; ABCB1 3435 C>T CC, N=30, ACS+AF patients on clopidogrel and rivaroxaban): 29.8%
Platelet inhibition rate (%), M ([4]; ABCB1 3435 C>T CT+TT, N=73): 30.9%
Platelet reactivity units (PRU), M ([4]; ABCB1 3435 C>T CT+TT, N=73): 135.5 PRU
Platelet reactivity units (PRU), M ([4]; ABCB1 rs4148738 CC (non-carriers of T), N=19): 113.3 ± 57.1 PRU and 113.3 PRU
Platelet inhibition rate (%), M ([4]; ABCB1 rs4148738 CC, N=19): 34.5%
Platelet reactivity units (PRU), M ([4]; ABCB1 rs4148738 CT+TT (T carriers), N=84): 141.0 ± 62.3 PRU and 141.0 PRU
Platelet inhibition rate (%), M ([4]; ABCB1 rs4148738 CT+TT, N=84): 29.7%
Platelet inhibition rate (%), M ([4]; CYP2C19*2 GA+AA, N=31): 28.6%
Platelet reactivity units (PRU), M ([4]; CYP2C19*2 GA+AA, N=31): 145.2 PRU
Platelet inhibition rate (%), M ([4]; CYP2C19*2 GG, N=72): 31.4%
Platelet reactivity units (PRU), M ([4]; CYP2C19*2 GG, N=72): 131.9 PRU
Platelet inhibition rate (%), M ([4]; CYP3A5*3 AG+AA, N=19): 30.4%
Platelet reactivity units (PRU), M ([4]; CYP3A5*3 AG+AA, N=19): 139.8 PRU
Platelet inhibition rate (%), M ([4]; CYP3A5*3 GG, N=84): 30.6%
Platelet reactivity units (PRU), M ([4]; CYP3A5*3 GG, N=84): 135.0 PRU
platelet inhibition level ([4]; patients with in-hospital death): 63.3%
platelet inhibition level ([4]; patients without in-hospital death): 29.6%
increase of risk of major adverse cardiovascular events (MACE) [5]: 1.5 fold
increase of risk of stent thrombosis [5]: 2.8 fold

Source: publication PMC6986167 (Pharmacogenomics and Personalized Medicine, 2020)
